Assay results published in ChEMBL document CHEMBL1150285, “Combination of non-natural D-amino acid derivatives and allophenylnorstatine-dimethylthioproline scaffold in HIV protease inhibitors have high efficacy in mutant HIV” (J Med Chem, 2008).

Tests used:
[1] = biological target: Protease (Human immunodeficiency virus 1) (UniProt Q9YQ12); conditions: at 1 nM
Protease = Protease (Human immunodeficiency virus 1, UniProt Q9YQ12); experiment: Inhibition of HIV1 protease
Outline: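 HIV-1 protease (2 µg/mL stock in pH 5.5 acetate buffer) was mixed with test compound (10 nM solution in DMSO) in MES-NaOH buffer, pH 5.5, containing DTT, EDTA and NaCl. The mixture was preincubated 5 min at 37 °C, then started with substrate H-Lys-Ala-Arg-Val-Tyr*Phe(p-NO₂)-Glu-Ala-Nle-NH₂. After 60 min at 37 °C, the reaction was stopped with 1N HCl.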

[2] = Selectivity index, ratio of CC50 for human MT4 cells to EC50 for HIV1 3B
[3] = tested on: Human immunodeficiency virus 1; experiment: Antiviral activity against HIV1 3B in human MT4 cells assessed as inhibition of viral-induced cytopathic effect by MTT method; format: functional, organism-based; conditions: Human immunodeficiency virus 1, 3B
[4] = tested on: Human immunodeficiency virus 1; experiment: Antiviral activity against HIV1 3B in presence of 10% fetal calf serum; format: functional, organism-based; conditions: Human immunodeficiency virus 1, 3B
[5] = tested on: Human immunodeficiency virus 1; experiment: microbe, parasite or virus in culture; format: functional, organism-based; conditions: Human immunodeficiency virus 1, NL432
[6] = tested on: Human immunodeficiency virus 1; experiment: Antiviral activity against nelfinavir-resistant HIV1 NL432; format: functional, organism-based; conditions: Human immunodeficiency virus 1, NL432
[7] = tested on: Human immunodeficiency virus 1; experiment: microbe, parasite or virus in culture; format: functional, organism-based; conditions: Human immunodeficiency virus 1, NL432; remark: listed apart in the source
[8] = Cytotoxicity against human MT4 cells by MTT assay; format: cell-based
[9] = tested on: Human immunodeficiency virus 1; experiment: Antiviral activity against HIV1 3B in presence of 10% fetal calf serum and alpha1 acid glycoprotein; format: functional, organism-based; conditions: Human immunodeficiency virus 1, 3B
[10] = tested on: Human immunodeficiency virus 1; experiment: Ratio of EC50 for nelfinavir-resistant HIV1 NL432 to EC50 for wild-type HIV1 NL432; format: functional
[11] = tested on: Human immunodeficiency virus 1; experiment: Antiviral activity against wild type HIV1 NL432; format: functional, organism-based; conditions: Human immunodeficiency virus 1, NL432

Sequence of Protease (Q9YQ12 whole entry): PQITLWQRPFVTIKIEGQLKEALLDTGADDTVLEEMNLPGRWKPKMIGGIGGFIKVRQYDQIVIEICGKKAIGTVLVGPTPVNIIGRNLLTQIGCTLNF
Sequence of Protease (Human immunodeficiency virus 1) (Q9YQ12 as listed by the source): as the sequence (Q9YQ12 whole entry) above

| SMILES | inhibition [1] | IC50 (Protease) | selectivity ratio ([2]; MT4 cells) | EC50 [3] | EC50 [4] | EC50 [5] | EC50 [6] | EC50 [7] | CC50 [8] | EC50 [9] | Ratio EC50 [10] | EC50 [11] | selectivity ratio ([2]; mt4) |
| --- | --- | --- | --- | --- | --- | --- | --- | --- | --- | --- | --- | --- | --- |
| Cc1ccccc1CNC(=O)[C@H]1N(C(=O)[C@@H](O)[C@H](Cc2ccccc2)NC(=O)[C@@H](CSc2ccc3ccccc3c2)NS(C)(=O)=O)CSC1(C)C | 67% | – | 470 | 13 nM | 8 nM | 31 nM | 0.8 nM | 23 nM | 6100 nM | 88 nM | 0.05 | 17 nM | – |
| CC(=O)N[C@H](CSCc1ccc(C)cc1)C(=O)N[C@@H](Cc1ccccc1)[C@H](O)C(=O)N1CSC(C)(C)[C@H]1C(=O)NCc1ccccc1C | 76% | – | 730 | 12 nM | 12 nM | 41 nM | 3.6 nM | 27 nM | 8800 nM | 84 nM | 0.16 | 22 nM | – |
| Cc1ccc(CSC[C@@H](NS(C)(=O)=O)C(=O)N[C@@H](Cc2ccccc2)[C@H](O)C(=O)N2CSC(C)(C)[C@H]2C(=O)NCc2ccccc2C)cc1 | 58% | – | 520 | 17 nM | 14 nM | 58 nM | 1.5 nM | 43 nM | 8900 nM | 110 nM | 0.09 | 17 nM | – |
| CSC[C@H](NC(=O)COc1cccc2cnccc12)C(=O)N[C@@H](Cc1ccccc1)[C@H](O)C(=O)N1CSC[C@H]1C(=O)NC(C)(C)C | 40% | – | – | – | – | 201 nM | 84 nM | 237 nM | – | 529 nM | 2.3 | 36 nM | > 1400 |
| CC(C)c1nc(CN(C)C(=O)N[C@H](C(=O)N[C@@H](Cc2ccccc2)C[C@H](O)[C@H](Cc2ccccc2)NC(=O)OCc2cncs2)C(C)C)cs1 [RITONAVIR] | 90% | – | – | – | 24 nM | – | – | – | – | 422 nM | – | – | – |
| CC(=O)N[C@H](CSc1ccc2ccccc2n1)C(=O)N[C@@H](Cc1ccccc1)[C@H](O)C(=O)N1CSC(C)(C)[C@H]1C(=O)NCc1ccccc1C | 27% | – | 64 | 151 nM | – | – | – | – | 9700 nM | – | – | – | – |
| CC(=O)N[C@H](CS(=O)(=O)c1cccc2ccccc12)C(=O)N[C@@H](Cc1ccccc1)[C@H](O)C(=O)N1CSC(C)(C)[C@H]1C(=O)NCc1ccccc1C | 97% | 0.09 nM | 400 | 40 nM | – | – | – | – | 16000 nM | – | – | – | – |
| Cc1ccccc1CNC(=O)[C@H]1N(C(=O)[C@@H](O)[C@H](Cc2ccccc2)NC(=O)[C@@H](CSc2cccc3ccccc23)NS(C)(=O)=O)CSC1(C)C | 74% | – | 690 | 6.4 nM | 4 nM | 17 nM | 0.67 nM | 13 nM | 4400 nM | 347 nM | 0.07 | 9.3 nM | – |
| CC(=O)N[C@H](CSCc1ccccc1)C(=O)N[C@@H](Cc1ccccc1)[C@H](O)C(=O)N1CSC(C)(C)[C@H]1C(=O)NCc1ccccc1C | 81% | – | 1000 | 15 nM | 16 nM | 40 nM | 5.9 nM | 21 nM | 15000 nM | 96 nM | 0.33 | 18 nM | – |
| CC(=O)N[C@H](CCc1ccccc1)C(=O)N[C@@H](Cc1ccccc1)[C@H](O)C(=O)N1CSC(C)(C)[C@H]1C(=O)NCc1ccccc1C | 45% | – | > 610 | 51 nM | 25 nM | 101 nM | 18 nM | 132 nM | > 31000 nM | 155 nM | 0.23 | 78 nM | – |
| Cc1c(O)cccc1C(=O)N[C@@H](CSc1ccccc1)[C@H](O)CN1C[C@H]2CCCC[C@H]2C[C@H]1C(=O)NC(C)(C)C | 29% | – | 690 | – | 21 nM | – | – | – | – | 606 nM | 12 | – | – |
| COc1ccc(CS(=O)(=O)C[C@@H](NC(C)=O)C(=O)N[C@@H](Cc2ccccc2)[C@H](O)C(=O)N2CSC(C)(C)[C@H]2C(=O)NCc2ccccc2C)cc1 | 59% | – | > 260 | – | – | – | – | – | – | – | – | – | – |
| CC(=O)N[C@H](CSc1ccc2ccccc2c1)C(=O)N[C@@H](Cc1ccccc1)[C@H](O)C(=O)N1CSC(C)(C)[C@H]1C(=O)NCc1ccccc1C | 53% | – | 460 | 18 nM | 14 nM | 65 nM | 7.2 nM | 32 nM | 8300 nM | 95 nM | 0.42 | 17 nM | – |
| CC(=O)N[C@H](CSc1cccc2ccccc12)C(=O)N[C@@H](Cc1ccccc1)[C@H](O)C(=O)N1CSC(C)(C)[C@H]1C(=O)NCc1ccccc1C | 68% | – | 470 | 17 nM | 14 nM | 70 nM | 6.3 nM | 52 nM | 8000 nM | 401 nM | 0.32 | 20 nM | – |
| Cc1ccccc1CNC(=O)[C@H]1N(C(=O)[C@@H](O)[C@H](Cc2ccccc2)NC(=O)[C@@H](CSCc2ccccc2)NS(C)(=O)=O)CSC1(C)C | 66% | – | 580 | 17 nM | 18 nM | 63 nM | 1.8 nM | 55 nM | 9800 nM | 88 nM | 0.09 | 20 nM | – |

The next lines start with results.

| inhibition [1] | IC50 (Protease) | SMILES | selectivity ratio ([2]; MT4 cells) | EC50 [3] | EC50 [4] | EC50 [5] | EC50 [6] | EC50 [7] | CC50 [8] | EC50 [9] | Ratio EC50 [10] | EC50 [11] | selectivity ratio ([2]; mt4) |
| --- | --- | --- | --- | --- | --- | --- | --- | --- | --- | --- | --- | --- | --- |
| 95% | 0.11 nM | Cc1ccccc1CNC(=O)[C@H]1N(C(=O)[C@@H](O)[C@H](Cc2ccccc2)NC(=O)[C@@H](CS(=O)(=O)c2ccc(Cl)cc2)NS(C)(=O)=O)CSC1(C)C | – | – | – | – | – | – | – | – | – | – | – |
| 28% | – | Cc1ccccc1CNC(=O)[C@H]1N(C(=O)[C@@H](O)[C@H](Cc2ccccc2)NC(=O)[C@@H](CSc2ccc3ccccc3n2)NS(C)(=O)=O)CSC1(C)C | 50 | 169 nM | – | – | – | – | 8500 nM | – | – | – | – |
| 79% | 0.27 nM | CC(=O)N[C@H](CS(=O)(=O)c1ccc(F)cc1)C(=O)N[C@@H](Cc1ccccc1)[C@H](O)C(=O)N1CSC(C)(C)[C@H]1C(=O)NCc1ccccc1C | > 270 | 105 nM | – | – | – | – | > 28000 nM | – | – | – | – |
| 66% | – | COc1ccc(CS(=O)(=O)C[C@@H](NS(C)(=O)=O)C(=O)N[C@@H](Cc2ccccc2)[C@H](O)C(=O)N2CSC(C)(C)[C@H]2C(=O)NCc2ccccc2C)cc1 | > 130 | 203 nM | – | – | – | – | > 26000 nM | – | – | – | – |
| 85% | – | CC(=O)N[C@H](CS(=O)(=O)c1ccc2ccccc2n1)C(=O)N[C@@H](Cc1ccccc1)[C@H](O)C(=O)N1CSC(C)(C)[C@H]1C(=O)NCc1ccccc1C | > 290 | 94 nM | – | – | – | – | > 27000 nM | – | – | – | – |
| 52% | – | Cc1ccc(CS(=O)(=O)C[C@@H](NS(C)(=O)=O)C(=O)N[C@@H](Cc2ccccc2)[C@H](O)C(=O)N2CSC(C)(C)[C@H]2C(=O)NCc2ccccc2C)cc1 | > 210 | 125 nM | – | – | – | – | > 26000 nM | – | – | – | – |
| 94% | – | Cc1ccccc1CNC(=O)[C@H]1N(C(=O)[C@@H](O)[C@H](Cc2ccccc2)NC(=O)[C@@H](CS(=O)(=O)c2ccc(F)cc2)NS(C)(=O)=O)CSC1(C)C | > 130 | 212 nM | – | – | – | – | > 27000 nM | – | – | – | – |
| 53% | – | CC(=O)N[C@H](CS(=O)(=O)Cc1ccc(C)cc1)C(=O)N[C@@H](Cc1ccccc1)[C@H](O)C(=O)N1CSC(C)(C)[C@H]1C(=O)NCc1ccccc1C | > 340 | 82 nM | – | – | – | – | > 28000 nM | – | – | – | – |
| 97% | 0.083 nM | Cc1ccccc1CNC(=O)[C@H]1N(C(=O)[C@@H](O)[C@H](Cc2ccccc2)NC(=O)[C@@H](CS(=O)(=O)c2cccc3ccccc23)NS(C)(=O)=O)CSC1(C)C | 310 | 61 nM | – | – | – | – | 19000 nM | – | – | – | – |
| 55% | – | Cc1ccccc1CNC(=O)[C@H]1N(C(=O)[C@@H](O)[C@H](Cc2ccccc2)NC(=O)[C@@H](CCc2ccccc2)NS(C)(=O)=O)CSC1(C)C | 190 | 59 nM | – | – | – | – | 11000 nM | – | – | – | – |
| 66% | – | Cc1ccccc1CNC(=O)[C@H]1N(C(=O)[C@@H](O)[C@H](Cc2ccccc2)NC(=O)[C@@H](CS(=O)(=O)Cc2ccccc2)NS(C)(=O)=O)CSC1(C)C | > 120 | 219 nM | – | – | – | – | > 27000 nM | – | – | – | – |
| 98% | 0.09 nM | Cc1ccccc1CNC(=O)[C@H]1N(C(=O)[C@@H](O)[C@H](Cc2ccccc2)NC(=O)[C@@H](CS(=O)(=O)c2ccc3ccccc3c2)NS(C)(=O)=O)CSC1(C)C | 230 | 81 nM | – | – | – | – | 19000 nM | – | – | – | – |
| 91% | – | Cc1ccccc1CNC(=O)[C@H]1N(C(=O)[C@@H](O)[C@H](Cc2ccccc2)NC(=O)[C@@H](CS(=O)(=O)c2ccc3ccccc3n2)NS(C)(=O)=O)CSC1(C)C | > 55 | 473 nM | – | – | – | – | > 26000 nM | – | – | – | – |
| 47% | – | CC(=O)N[C@H](CS(=O)(=O)Cc1ccccc1)C(=O)N[C@@H](Cc1ccccc1)[C@H](O)C(=O)N1CSC(C)(C)[C@H]1C(=O)NCc1ccccc1C | > 240 | 117 nM | – | – | – | – | > 28000 nM | – | – | – | – |
